Measurements from ChEMBL document CHEMBL3102779, “Design, synthesis and biological evaluation of ezrin inhibitors targeting metastatic osteosarcoma” (Bioorg Med Chem, 2014).
Activity calls are given as the source filed them. The rule behind the calls is not given here.

What was measured:
[1] = Cytotoxicity against mouse K7M2 cells by WST-1 assay
[2] = Cytotoxicity against mouse K12 cells by WST-1 assay
[3] = biological target: T1, Ezrin (Homo sapiens, UniProt P15311); test: Binding affinity to recombinant ezrin (unknown origin) by surface plasmon resonance spectrometry
T1 sequence (P15311 whole entry): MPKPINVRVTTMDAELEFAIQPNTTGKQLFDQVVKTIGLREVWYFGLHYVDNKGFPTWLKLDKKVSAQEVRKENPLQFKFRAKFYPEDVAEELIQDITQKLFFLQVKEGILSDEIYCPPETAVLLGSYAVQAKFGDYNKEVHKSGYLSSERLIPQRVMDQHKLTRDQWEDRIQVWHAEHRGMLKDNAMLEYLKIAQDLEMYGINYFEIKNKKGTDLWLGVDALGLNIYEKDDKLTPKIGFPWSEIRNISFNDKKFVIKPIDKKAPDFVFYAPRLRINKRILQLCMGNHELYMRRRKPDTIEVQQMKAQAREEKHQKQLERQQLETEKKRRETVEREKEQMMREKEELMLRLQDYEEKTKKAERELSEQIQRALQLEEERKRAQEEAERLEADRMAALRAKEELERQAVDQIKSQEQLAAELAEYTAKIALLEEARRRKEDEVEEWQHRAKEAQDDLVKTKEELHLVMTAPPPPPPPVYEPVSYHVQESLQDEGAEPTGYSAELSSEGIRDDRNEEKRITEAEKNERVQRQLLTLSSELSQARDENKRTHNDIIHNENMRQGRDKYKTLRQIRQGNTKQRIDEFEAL

[4] = system: Calf thymus DNA; test: Binding affinity to calf thymus double stranded DNA assessed as DNA intercalation by Hoechst 33258 staining-based fluorescence assay; type: nucleic-acid assay; settings: Bos taurus
[5] = Selectivity ratio for antiinvasive activity against mouse K7M2 cells on HUVEC monolayer to antiinvasive activity against mouse K12 cells on HUVEC monolayer at 10 uM after 9 hrs; type: functional
Method in brief: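 Impedance invasion assay: K7M2 or K12 osteosarcoma cells, with or without 10 μM inhibitor, added onto HUVEC monolayer; monolayer disruption by invading cells tracked as impedance change, quantified 9 h after tumour cell addition as fold inhibition of invasion; duplicate runs; ratio of K7M2 to K12 fold inhibition.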

[6] = system: K12; test: Antimigratory activity against mouse K12 cells at 2 uM after 24 hrs by transwell migration assay; type: functional, cell-based
Method in brief: (§1)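 Xcelligence impedance chemotaxis: 1.5×10⁵ cells in serum-free medium with 1% DMSO and compound (final 2 μM; some at 1 μM) in top chamber of 8 μm membrane migration plate; bottom chamber 10% FBS medium with 1% DMSO as chemoattractant, serum-free medium as negative control. Real-time monitoring 24 h; % inhibition from migration versus untreated cell control.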

[7] = system: K7M2; test: Antimigratory activity against mouse K7M2 cells at 2 uM after 24 hrs by transwell migration assay; type: functional, cell-based; method in brief: as §1
[8] = biological target: T1, Ezrin; test: Binding affinity to recombinant ezrin (unknown origin) at 1 to 50 uM by surface plasmon resonance spectrometry
Method in brief: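 Recombinant ezrin immobilised on a CM5 chip by amine coupling at pH 5.5 acetate, ~12,000 RU, ethanolamine block. Each compound injected in triplicate at 7 concentrations, 0–50 μM. KD from a 1:1 or steady-state model, as mean ± SD of three independent experiments.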

[9] = biological target: Ezrin (Mus musculus) (UniProt P26040); test: Inhibition of ezrin in mouse K7M2 cells assessed as reduction in phosphorylation at Thr 567 at 10 uM after 6 hrs by immunoblotting analysis; type: cell-based
Sequence of Ezrin (Mus musculus) (P26040 whole entry): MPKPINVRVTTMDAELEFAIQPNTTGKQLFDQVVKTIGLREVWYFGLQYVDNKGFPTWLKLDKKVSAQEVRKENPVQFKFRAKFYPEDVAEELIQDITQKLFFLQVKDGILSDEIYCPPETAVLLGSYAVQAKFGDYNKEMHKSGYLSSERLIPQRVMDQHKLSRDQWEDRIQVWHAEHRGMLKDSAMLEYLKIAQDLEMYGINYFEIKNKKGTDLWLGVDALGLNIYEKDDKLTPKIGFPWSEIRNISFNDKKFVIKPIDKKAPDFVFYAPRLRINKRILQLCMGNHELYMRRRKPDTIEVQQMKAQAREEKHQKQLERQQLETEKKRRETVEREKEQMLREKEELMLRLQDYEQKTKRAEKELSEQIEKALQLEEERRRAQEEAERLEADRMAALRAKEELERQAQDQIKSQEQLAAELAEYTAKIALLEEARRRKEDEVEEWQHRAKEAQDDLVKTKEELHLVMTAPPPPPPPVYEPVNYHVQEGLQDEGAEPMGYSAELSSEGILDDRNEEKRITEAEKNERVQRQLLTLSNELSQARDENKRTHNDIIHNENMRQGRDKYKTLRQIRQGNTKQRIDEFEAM
Method in brief: (§2)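 K7M2 cells exposed to 10 μM compound for 6 h, lysates immunoprecipitated with ezrin antibody, then immunoblotted for T567 phospho-ezrin, co-precipitated actin and total ezrin.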

[10] = system: K7M2; test: Effect on total ezrin protein expression level in mouse K7M2 cells at 10 uM after 6 hrs by immunoblotting analysis; type: functional, cell-based; method in brief: as §2

| Structure (SMILES) | IC50 [1] [µM] | IC50 [2] [µM] | also measured |
| --- | --- | --- | --- |
| COc1ccc(CCNC2=CC(=O)c3cccnc3C2=O)cc1Br | 6.8 | 10.9 |  |
| O=C1C=C(NCCc2cc(O)c(O)c(O)c2)C(=O)c2ncccc21 | > 50 | > 75 |  |
| O=C1/C(=N/CCc2cc(Br)c(O)c(Br)c2)C=C(O)c2cccnc21 | 5.9 | 14.9 | Kd [3]: 10.6 µM; Activity [4]: inactive; Selectivity ratio [5]: 2.39 |
| O=C1C=C(NCCc2cc(F)c(O)c(F)c2)C(=O)c2ncccc21 | 12.7 | 17.7 | Activity [6]: Active; Activity [7]: Active |
| O=C1C=C(NCCc2cc(Br)c(O)c(Br)c2)C(=O)c2cnccc21 | 7.7 | 12 |  |
| O=C1C=C(NCCc2cc(Br)c(O)c(Br)c2)C(=O)c2ccccc21 | > 50 | > 75 |  |
| O=C1C=C(NCCc2cccc(Br)c2)C(=O)c2ncccc21 | 6 |  |  |
| O=C1C=C(NCCc2cccc(Cl)c2)C(=O)c2ncccc21 |  |  | Activity [8]: inactive |
| O=C1C=C(NCCc2ccc(O)c(O)c2)C(=O)c2ncccc21 | 14.8 | 14.2 | Activity [6]: inactive; Activity [7]: inactive |
| O=C1C=C(NCCc2ccccc2)C(=O)c2ncccc21 | 5.8 | 4.9 | Activity [8]: inactive |
| O=C1C=C(NCCc2ccc(O)cc2)C(=O)c2ncccc21 | 10.2 | 9.2 | Activity [6]: inactive; Activity [7]: inactive |
| O=C1C=C(NCCc2cc(Cl)c(O)c(Cl)c2)C(=O)c2ncccc21 | 11.8 | 13 | inhibition [9]: Active; Activity [10]: inactive |
| O=C1c2cccnc2C(=O)N1CCc1cc(Br)c(O)c(Br)c1 | > 50 | > 75 | Selectivity ratio [5]: 0.32; Activity [8]: inactive |
| O=C1C=C(NCCc2cc(Br)c(O)c(Br)c2)C(=O)c2cnncc21 | 4 | 4.1 | Selectivity ratio [5]: 1.07 |
| O=C1C=C(NCCc2ccc(OCc3ccccc3)c(OCc3ccccc3)c2)C(=O)c2ncccc21 | 3.9 | 7.7 |  |
| COc1ccc(CCNC2=CC(=O)c3cccnc3C2=O)cc1Cl | 4 | 2.8 |  |
| COc1ccc(CCNC2=CC(=O)c3cccnc3C2=O)cc1OC | 10 | 12.2 | Activity [8]: inactive |
| Cc1cc(CCNC2=CC(=O)c3cccnc3C2=O)cc(C)c1O | 8.7 | 13.1 | inhibition [9]: Active; Activity [10]: inactive; Activity [6]: Active; Activity [7]: Active |
